{"source": "paper PMC3243785", "about": "(Chemical research in toxicology, 2011)", "key": {"[1]": {"tested_on": "hepatic microsomes from PB-, DEX- or VEH-treated rats (P450 enzymes)", "type": "in vitro ADME, rat", "conditions": "for Metabolite identified by GC/MS (major/minor): large scale experiment; for Metabolite formation, Percent of ΣOH-PCB: 37°C; for Percent of PCB 136 metabolized to the metabolite: microsomes from PB-, DEX- or VEH-treated rats; for Percent of PCB 136 metabolized to the metabolite / Percent of PCB 136 converted to the metabolite: 50 μM PCB 136; for Formation of metabolite relative to microsomes from VEH-treated rats: 2 min incubation"}, "P450 2B enzymes": {"tested_on": "P450 2B enzymes", "experiment": "BROD activity of hepatic microsomes from inducer-treated rats", "type": "biochemical, rat", "conditions": "intraperitoneal inducer treatment of male Sprague-Dawley rats, relative to VEH"}, "P450 3A": {"tested_on": "P450 3A", "experiment": "BQ activity of hepatic microsomes from inducer-treated rats", "type": "biochemical, rat", "conditions": "intraperitoneal inducer treatment of male Sprague-Dawley rats, relative to VEH"}, "[2]": {"tested_on": "hepatic microsomes from PB-, DEX- or VEH-treated rats (P450 enzymes)", "experiment": "Enantioselective gas chromatography", "type": "in vitro ADME, rat", "conditions": "for Enantiomeric fraction (EF), range over time course: 50 μM PCB 136"}, "[3]": {"tested_on": "Ryanodine receptors (RyRs)", "conditions": "cited from earlier work"}, "rat recombinant P450 2B1": {"tested_on": "rat recombinant P450 2B1", "conditions": "cited from earlier work"}, "[4]": {"experiment": "Aqueous solubility of PCB 136 in incubation buffer by light scattering", "type": "physicochemical", "conditions": "phosphate buffer (incubation buffer), pH 7.4", "summary_of_the_method": "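Test compound dissolved in DMSO was added to 0.1 M phosphate buffer containing 3 mM MgCl2. Light scattering was read at 37 °C in a Peltier-controlled luminescence spectrophotometer, with excitation and emission both at 400 nm and 5 nm slits. Integration time was 5 s, with 5 min pre-recording followed by 5 min recording.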"}, "[5]": {"conditions": "microsomes from PB-treated rats"}, "[6]": {"conditions": "microsomes from DEX-treated rats, 5 μM PCB 136, 5 min"}, "[7]": {"conditions": "microsomes from PB-treated rats, 5 μM PCB 136, 5 min"}, "[8]": {"conditions": "microsomes from VEH-treated rats, 5 μM PCB 136, 5 min"}, "[9]": {"conditions": "microsomes from PB-treated rats, 50 μM PCB 136, 5 min"}, "[10]": {"conditions": "all incubations with 5 μM PCB 136"}, "[11]": {"conditions": "all three microsomal preparations"}, "[12]": {"conditions": "microsomes from DEX-treated rats"}}, "note": "Where two headings read alike, the source gives them in different places."}
{"smiles": "Oc1c(O)c(Cl)c(-c2c(Cl)ccc(Cl)c2Cl)c(Cl)c1Cl", "note": "[4,5-diOH-PCB 136, 2,2',3,3',6,6'-hexachlorobiphenyl-4,5-diol]", "values": [{"measurement": "Metabolite identified by GC/MS (major/minor)", "setting": "[1]; [5]", "value": "minor metabolites"}, {"measurement": "Metabolite formation, Percent of ΣOH-PCB", "setting": "[1]; [6]", "value": 3, "unit": "%"}, {"measurement": "Percent of PCB 136 metabolized to the metabolite", "setting": "[1]", "value": "< 0.1", "unit": "%"}, {"measurement": "Metabolite formation, Percent of ΣOH-PCB", "setting": "[1]; [7]", "value": 22, "unit": "%"}, {"measurement": "Metabolite formation, Percent of ΣOH-PCB", "setting": "[1]; [8]", "value": 2, "unit": "%"}, {"measurement": "Metabolite formation, Percent of ΣOH-PCB", "setting": "[1]; microsomes from VEH-treated rats, 50 μM PCB 136, 5 min", "value": 1, "unit": "%"}]}
{"smiles": "C[C@@H]1C[C@H]2[C@@H]3CCC4=CC(=O)C=C[C@]4(C)[C@@]3(F)[C@@H](O)C[C@]2(C)[C@@]1(O)C(=O)CO", "note": "[DEX, dexamethasone]", "values": [{"measurement": "Increase in BROD activity in hepatic microsomes of treated rats", "setting": "P450 2B enzymes", "value": 7, "unit": "fold"}, {"measurement": "Increase in BQ activity in hepatic microsomes of treated rats", "setting": "P450 3A", "value": 84, "unit": "fold"}]}
{"smiles": "Oc1cc(Cl)c(-c2c(Cl)ccc(Cl)c2Cl)c(Cl)c1Cl", "note": "[4-OH-PCB 136, 2,2',3,3',6,6'-hexachlorobiphenyl-4-ol]", "values": [{"measurement": "Metabolite identified by GC/MS (major/minor)", "setting": "[1]; [5]", "value": "minor metabolites"}, {"measurement": "Metabolite formation, Percent of ΣOH-PCB", "setting": "[1]; [6]", "value": 3, "unit": "%"}, {"measurement": "Metabolite formation, Percent of ΣOH-PCB", "setting": "[1]; microsomes from DEX-treated rats, 50 μM PCB 136, 5 min", "value": 2, "unit": "%"}, {"measurement": "Percent of PCB 136 metabolized to the metabolite", "setting": "[1]", "value": 0.1, "unit": "%"}, {"measurement": "Metabolite formation, Percent of ΣOH-PCB", "setting": "[1]; [9]", "value": 1, "unit": "%"}, {"measurement": "Metabolite formation, Percent of ΣOH-PCB", "setting": "[1]; [8]", "value": 15, "unit": "%"}, {"measurement": "Enantiomeric fraction (EF)", "setting": "[2]; DEX-microsomes, 5 μM PCB 136, 30 min", "value": 0.22}, {"measurement": "Enantiomeric fraction (EF)", "setting": "[2]; DEX-microsomes, 50 μM PCB 136, 1 min", "value": 0.39}, {"measurement": "Enantiomeric fraction (EF)", "setting": "[2]; DEX-microsomes, 50 μM PCB 136, 10 min", "value": 0.33}, {"measurement": "Enantiomeric fraction (EF)", "setting": "[2]; PB-microsomes, 50 μM PCB 136, 1 min", "value": 0.43}, {"measurement": "Enantiomeric fraction (EF), direction of enrichment", "setting": "[2]; [10]", "value": "< 0.5"}, {"measurement": "Enantiomeric fraction (EF), direction of enrichment", "setting": "[2]; [11]", "value": "< 0.5"}, {"measurement": "Concentration needed to double basal RyR activity (EC2x)", "setting": "[3]", "value": 1.60, "unit": "µM"}, {"measurement": "Formation of metabolite by rat recombinant P450 2B1", "setting": "rat recombinant P450 2B1", "value": "no detectable quantities"}]}
{"smiles": "CCC1(c2ccccc2)C(=O)NC(=O)NC1=O", "note": "[PB, phenobarbital]", "values": [{"measurement": "Increase in BROD activity in hepatic microsomes of treated rats", "setting": "P450 2B enzymes", "value": 94, "unit": "fold"}]}
{"smiles": "Clc1ccc(Cl)c(-c2c(Cl)ccc(Cl)c2Cl)c1Cl", "note": "[(-)-PCB 136]", "values": [{"measurement": "Activity towards RyRs", "setting": "[3]; enantiospecific", "value": "displays activity"}]}
{"smiles": "Clc1ccc(Cl)c(-c2c(Cl)ccc(Cl)c2Cl)c1Cl", "note": "[PCB 136, 2,2',3,3',6,6'-hexachlorobiphenyl]", "values": [{"measurement": "Enantiomeric fraction (EF)", "setting": "[2]; PB-microsomes, 5 μM PCB 136, 5 min incubation", "value": 0.35}, {"measurement": "Enantiomeric fraction (EF)", "setting": "[2]; VEH-microsomes, 5 μM PCB 136, 5 min incubation", "value": 0.49}, {"measurement": "solubility", "setting": "[4]", "value": "~0.25", "unit": "µM"}]}
{"smiles": "Oc1cc(Cl)c(Cl)c(-c2c(Cl)ccc(Cl)c2Cl)c1Cl", "note": "[5-OH-PCB 136, 2,2',3,3',6,6'-hexachlorobiphenyl-5-ol]", "values": [{"measurement": "Metabolite identified by GC/MS (major/minor)", "setting": "[1]; [5]", "value": "major metabolite"}, {"measurement": "Metabolite formation, Percent of ΣOH-PCB", "setting": "[1]; [6]", "value": 94, "unit": "%"}, {"measurement": "Percent of PCB 136 converted to the metabolite", "setting": "[1]; [12]", "value": "~2", "unit": "%"}, {"measurement": "Formation of metabolite relative to microsomes from VEH-treated rats", "setting": "[1]; [12]", "value": 8, "unit": "times"}, {"measurement": "Metabolite formation, Percent of ΣOH-PCB", "setting": "[1]; [7]", "value": 78, "unit": "%"}, {"measurement": "Percent of PCB 136 converted to the metabolite", "setting": "[1]; [5]", "value": "approximately 22%"}, {"measurement": "Metabolite formation, Percent of ΣOH-PCB", "setting": "[1]; [9]", "value": 99, "unit": "%"}, {"measurement": "Formation of metabolite relative to microsomes from VEH-treated rats", "setting": "[1]; [5]", "value": 84, "unit": "times"}, {"measurement": "Metabolite formation, Percent of ΣOH-PCB", "setting": "[1]; [8]", "value": 83, "unit": "%"}, {"measurement": "Percent of PCB 136 converted to the metabolite", "setting": "[1]; microsomes from VEH-treated rats", "value": "~0.4", "unit": "%"}, {"measurement": "Enantiomeric fraction (EF), range over time course", "setting": "[2]; PB-microsomes", "value": "0.70-0.72"}, {"measurement": "Enantiomeric fraction (EF), range over time course", "setting": "[2]; VEH-microsomes", "value": "0.62-0.75"}, {"measurement": "Enantiomeric fraction (EF)", "setting": "[2]; VEH-microsomes, 50 μM PCB 136, 1 min", "value": 0.62}, {"measurement": "Enantiomeric fraction (EF), direction of enrichment", "setting": "[2]; [10]", "value": "> 0.5"}, {"measurement": "Enantiomeric fraction (EF), direction of enrichment", "setting": "[2]; [11]", "value": "> 0.5"}]}
